In the array DNA melting data of Ke et al. (doi:10.1101/2024.01.08.574731):

Legend:
[1] = melting temperature; fluorescence melt of hairpins on a sequencing array, two-state fit, raised by 9.35 °C to match UV melts; settings: sodium 0.088 M
Outline: (§1)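 Folding enthalpy and melting temperature were estimated with bootstrapped two-state fits and combined across four replicates by inverse-variance weighting, with fitted temperatures raised by 9.35 °C to match UV melts. The data were Cy3 fluorescence of library hairpins, with annealed Cy3 and quencher oligos, on a sequenced MiSeq flow cell in 50 mM Na-HEPES pH 8.0, 25 mM NaCl, imaged in 2.5 °C steps up to 60 °C and normalised to pre-quench Cy3 and control constructs.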

[2] = folding enthalpy; higher = less favourable; fluorescence melt of hairpins on a sequencing array, two-state fit; settings: sodium 0.088 M
Outline: as §1

GCCGAGCGAAAGCTGGGC (((.(((....))).)))
Tm [1]: 68 °C | folding enthalpy [2]: -30 kcal/mol

GGGAGACCGAAAGGTCCC (((..(((....))))))
Tm [1]: 53.2 °C | folding enthalpy [2]: -12.8 kcal/mol

GCTGCGCGAAAGCGGCGC ((..(((....)))..))
Tm [1]: 63.7 °C | folding enthalpy [2]: -15.5 kcal/mol

GCTCATCGAAAGATAGC (((.(((....))))))
Tm [1]: 42.3 °C | folding enthalpy [2]: -26.3 kcal/mol

GAAAATGAAAATTTTC ((((((....))))))
Tm [1]: 38.6 °C | folding enthalpy [2]: -23.1 kcal/mol

GATCAAAACATTGATC ((((((....))))))
Tm [1]: 42.3 °C | folding enthalpy [2]: -31.7 kcal/mol

GATCGCCCTGCGATC ((((((...))))))
Tm [1]: 67.8 °C | folding enthalpy [2]: -32 kcal/mol

GATCATCAAAATGATC ((((((....))))))
Tm [1]: 45 °C | folding enthalpy [2]: -33.3 kcal/mol

GTCGTTGGAAACAGCGAC ((((.((....)).))))
Tm [1]: 52.4 °C | folding enthalpy [2]: -37.5 kcal/mol

GGAAGGGGAAACCCCTCC (((.(((....))).)))
Tm [1]: 45 °C | folding enthalpy [2]: -21.1 kcal/mol

GCGAGCTGTCGC ((((....))))
Tm [1]: 48.8 °C | folding enthalpy [2]: -17.8 kcal/mol

CGTCCGGAAACGGAGACG ((((((....)))..)))
Tm [1]: 45.3 °C | folding enthalpy [2]: -21.4 kcal/mol

GCTTACGAAAGTAATAGC ((((((....)))..)))
Tm [1]: 38.6 °C | folding enthalpy [2]: -17.8 kcal/mol

GTCCAACGAAAGTTGAC (((.(((....))))))
Tm [1]: 45 °C | folding enthalpy [2]: -14.7 kcal/mol

GACGCTGGAAACAGTGTC (((.(((....))).)))
Tm [1]: 53.5 °C | folding enthalpy [2]: -42 kcal/mol

GCGTCTCGACGC ((((....))))
Tm [1]: 68.6 °C | folding enthalpy [2]: -26.9 kcal/mol

GAGCAAGGAAACTTGTTC ((.((((....)))).))
Tm [1]: 36.2 °C | folding enthalpy [2]: -26.1 kcal/mol

GCATGGACGAAAGTCTGC (((..(((....))))))
Tm [1]: 43 °C | folding enthalpy [2]: -19.1 kcal/mol

GGAGGGCGAAAGCCATCC (((.(((....))).)))
Tm [1]: 66.3 °C | folding enthalpy [2]: -33.8 kcal/mol

GGACCCCGAAAGGGATCC (((.(((....))).)))
Tm [1]: 55.3 °C | folding enthalpy [2]: -26.9 kcal/mol

GGCAGAGGAAACTCTGTC (.(((((....))))).)
Tm [1]: 49.7 °C | folding enthalpy [2]: -30.7 kcal/mol

GCGTCGCCACGC ((((....))))
Tm [1]: 53.7 °C | folding enthalpy [2]: -15.9 kcal/mol

GGACCACCGAAAGGTTCC (((..(((....))))))
Tm [1]: 29.6 °C | folding enthalpy [2]: -11.2 kcal/mol

GCGGAAGCGAAAGCTCGC (((..(((....))))))
Tm [1]: 52.1 °C | folding enthalpy [2]: -31.5 kcal/mol

GCCTGTGGAAACGTAGGC ((((..(....)..))))
Tm [1]: 48.2 °C | folding enthalpy [2]: -28 kcal/mol

GCCCACCGAAAGGTTGGC (((.(((....))).)))
Tm [1]: 55.3 °C | folding enthalpy [2]: -42.5 kcal/mol

GCCAGGCGAAAGCTCGGC (((..((....))..)))
Tm [1]: 59.8 °C | folding enthalpy [2]: -38.4 kcal/mol

GGTCTCGAAAGAGTGACC ((((((....)))..)))
Tm [1]: 39.8 °C | folding enthalpy [2]: -24.5 kcal/mol

GGGGCTGGAAACGGCCCC (((((.(....).)))))
Tm [1]: 66.8 °C | folding enthalpy [2]: -40.7 kcal/mol

GTCCCGCGAAAGCGTGAC (((.(((....))).)))
Tm [1]: 52.9 °C | folding enthalpy [2]: -23.9 kcal/mol

GGTACCGGAAACGGTATC (.(((((....))))).)
Tm [1]: 51.6 °C | folding enthalpy [2]: -23.9 kcal/mol

GAGGCTGGAAACAGCCCC (.(((((....))))).)
Tm [1]: 46.1 °C | folding enthalpy [2]: -8.68 kcal/mol

GTCGTCGAAAGACCAGAC ((((((....)))..)))
Tm [1]: 34.9 °C | folding enthalpy [2]: -16.6 kcal/mol

GACCGCGAAAGCGCAGTC ((((((....)))..)))
Tm [1]: 38 °C | folding enthalpy [2]: -16.3 kcal/mol

GGGTCCGAAAGGACACCC ((((((....)))..)))
Tm [1]: 55.5 °C | folding enthalpy [2]: -11 kcal/mol

GAACCCGAAAGGGACTTC ((((((....)))..)))
Tm [1]: 42.9 °C | folding enthalpy [2]: -20.2 kcal/mol

GCGTGTCGACGC ((((....))))
Tm [1]: 55.4 °C | folding enthalpy [2]: -24.6 kcal/mol

GTTTTCGAAAGAAAAC ((((((....))))))
Tm [1]: 57.4 °C | folding enthalpy [2]: -29.2 kcal/mol

GTTTAGCGAAAGCTCAAC (((.(((....))).)))
Tm [1]: 41.7 °C | folding enthalpy [2]: -20.6 kcal/mol

GGTATGACGAAAGTCACC (((..(((....))))))
Tm [1]: 33.6 °C | folding enthalpy [2]: -11.8 kcal/mol

GATCGGTGTGCCGATC ((((((....))))))
Tm [1]: 64.8 °C | folding enthalpy [2]: -33.2 kcal/mol

GCCAGTGGAAACGTTGGC ((((..(....)..))))
Tm [1]: 48.2 °C | folding enthalpy [2]: -24.4 kcal/mol

GATGGTGGAAACACCATC (((((((....)))))))
Tm [1]: 65.1 °C | folding enthalpy [2]: -39.4 kcal/mol

GTATGGCGAAAGCCGTAC (((.(((....))).)))
Tm [1]: 56.9 °C | folding enthalpy [2]: -25.9 kcal/mol

GCAACACGAAAGTGGTGC (((.(((....))).)))
Tm [1]: 68.6 °C | folding enthalpy [2]: -32.2 kcal/mol

GGTTGAGGAAACTCAACC (((((((....)))))))
Tm [1]: 60.7 °C | folding enthalpy [2]: -40.1 kcal/mol

GCGTAGATACGC ((((....))))
Tm [1]: 52.9 °C | folding enthalpy [2]: -19.8 kcal/mol

GTACCCGGAAACGGGTGC (.(((((....))))).)
Tm [1]: 60.1 °C | folding enthalpy [2]: -20.1 kcal/mol

GGGACAGGAAACTGTCTC (.(((((....))))).)
Tm [1]: 51.1 °C | folding enthalpy [2]: -28.1 kcal/mol

TCGCAGAAATGCGA (((((....)))))
Tm [1]: 54.4 °C | folding enthalpy [2]: -17.1 kcal/mol

GTAATTGGAAACAATTGC (.(((((....))))).)
Tm [1]: 39.2 °C | folding enthalpy [2]: -26.5 kcal/mol

GCGAAGGAAACTTCGC ((((((....))))))
Tm [1]: 63.7 °C | folding enthalpy [2]: -34.8 kcal/mol

GATCACTTTGGTGATC ((((((....))))))
Tm [1]: 57.8 °C | folding enthalpy [2]: -42.3 kcal/mol

GTTCACGAAAGTGTTAAC ((((((....)))..)))
Tm [1]: 28 °C | folding enthalpy [2]: -12.2 kcal/mol

GAGGAACCGAAAGGTCTC (((..(((....))))))
Tm [1]: 35.2 °C | folding enthalpy [2]: -15.4 kcal/mol

GCGTTCGAAAGAACCGC ((((((....))).)))
Tm [1]: 54.3 °C | folding enthalpy [2]: -23.8 kcal/mol

GGATGAGGAAACTTATCC ((((.((....)).))))
Tm [1]: 38.6 °C | folding enthalpy [2]: -33.4 kcal/mol

GATCTACGTTTAGATC ((((((....))))))
Tm [1]: 39.1 °C | folding enthalpy [2]: -32.4 kcal/mol

GATCACCTTCGTGATC ((((((....))))))
Tm [1]: 56.7 °C | folding enthalpy [2]: -48.5 kcal/mol

GTCGCAACGAAAGTTGAC (((..(((....))))))
Tm [1]: 29.4 °C | folding enthalpy [2]: -12.1 kcal/mol

GAATCCCGAAAGGGGTTC (((.(((....))).)))
Tm [1]: 58.1 °C | folding enthalpy [2]: -33.9 kcal/mol

GATCTCTCGGAGATC ((((((...))))))
Tm [1]: 55.6 °C | folding enthalpy [2]: -37.1 kcal/mol

GATCGAGTACTCGATC ((((((....))))))
Tm [1]: 58.8 °C | folding enthalpy [2]: -43.4 kcal/mol

GACTCGGCGAAAGCCGTC (((..(((....))))))
Tm [1]: 36.2 °C | folding enthalpy [2]: -4.78 kcal/mol

GCTATCGAAAGATAGC ((((((....))))))
Tm [1]: 66.4 °C | folding enthalpy [2]: -39 kcal/mol

GCAAATACGAAAGTATGC (((..(((....))))))
Tm [1]: 38.7 °C | folding enthalpy [2]: -21.6 kcal/mol

GTAAGCGAAAGCTCGTAC ((((((....)))..)))
Tm [1]: 24.2 °C | folding enthalpy [2]: -8.1 kcal/mol

GGGCCAGGAAACTGGCTC (.(((((....))))).)
Tm [1]: 61 °C | folding enthalpy [2]: -16.1 kcal/mol

GGGAAGGGAAACCTTTCC ((.((((....)))).))
Tm [1]: 45.7 °C | folding enthalpy [2]: -24.4 kcal/mol

GCACAGCCGAAAGGCTGC (((..(((....))))))
Tm [1]: 39.9 °C | folding enthalpy [2]: -6.1 kcal/mol

GTACGCGAAAGCGTATAC ((((((....)))..)))
Tm [1]: 49.2 °C | folding enthalpy [2]: -9.55 kcal/mol

GGCACAGGAAACTGTGTC (.(((((....))))).)
Tm [1]: 54 °C | folding enthalpy [2]: -32.2 kcal/mol

GATCATCGAAATGATC ((((((....))))))
Tm [1]: 44.2 °C | folding enthalpy [2]: -29 kcal/mol

GCCAGCGAAAGCTGAGGC ((((((....)))..)))
Tm [1]: 53.5 °C | folding enthalpy [2]: -15.5 kcal/mol

GATCAGCGCCTGATC ((((((...))))))
Tm [1]: 48.7 °C | folding enthalpy [2]: -38.9 kcal/mol

GCGGTATACCGC ((((....))))
Tm [1]: 60.7 °C | folding enthalpy [2]: -27.4 kcal/mol

GGATCCGAAAGGACTCC ((((((....))).)))
Tm [1]: 47.4 °C | folding enthalpy [2]: -23.9 kcal/mol

GCATGGCGAAAGCTACGC ((.(.((....)).).))
Tm [1]: 35 °C | folding enthalpy [2]: -16.4 kcal/mol

GTTGAAGGAAACCTCAAC (((((.(....).)))))
Tm [1]: 36 °C | folding enthalpy [2]: -31 kcal/mol

GATCAATGGCTTGATC ((((((....))))))
Tm [1]: 42.2 °C | folding enthalpy [2]: -29 kcal/mol

GCGCCTGGAAACAAGCGC ((((.((....)).))))
Tm [1]: 52.8 °C | folding enthalpy [2]: -41.6 kcal/mol

GTCAAGGGAAACCTTGAC (((((((....)))))))
Tm [1]: 58 °C | folding enthalpy [2]: -47.2 kcal/mol

GCACAGACGAAAGTCTGC (((..(((....))))))
Tm [1]: 34.5 °C | folding enthalpy [2]: -8.42 kcal/mol

GCATTGCGAAAGCTACGC ((.(.((....)).).))
Tm [1]: 39.1 °C | folding enthalpy [2]: -14 kcal/mol

GTGTATCCGAAAGGACAC (((..(((....))))))
Tm [1]: 42.2 °C | folding enthalpy [2]: -21.6 kcal/mol

GAGAGCGAAAGCTGCTC ((((((....))).)))
Tm [1]: 47 °C | folding enthalpy [2]: -14 kcal/mol

GCGGCCACCGC ((((...))))
Tm [1]: 59.5 °C | folding enthalpy [2]: -19.6 kcal/mol

GACGATGGAAACACCATC ((.(.((....)).).))
Tm [1]: 28.4 °C | folding enthalpy [2]: -17 kcal/mol

GTCTGCGAAAGCAGTGAC ((((((....)))..)))
Tm [1]: 40.5 °C | folding enthalpy [2]: -9.57 kcal/mol

GCTCCGCGAAAGCAAAGC (((..((....))..)))
Tm [1]: 31.5 °C | folding enthalpy [2]: -11 kcal/mol

GCTACGCGAAAGCTTCGC ((.(.((....)).).))
Tm [1]: 37.6 °C | folding enthalpy [2]: -10.3 kcal/mol

GAGTTAGGAAACTAGCTC (((.(((....))).)))
Tm [1]: 40.4 °C | folding enthalpy [2]: -28.9 kcal/mol

GATCCTCGTCAGGATC ((((((....))))))
Tm [1]: 50.8 °C | folding enthalpy [2]: -25.1 kcal/mol
